Consider two compounds from ChEMBL document CHEMBL4229396, “Synthesis, structure and bioactivity of primary sulfamate-containing natural products” (Bioorg Med Chem Lett, 2018).

For one data set, the target named is Carbonic anhydrase 1 (Homo sapiens, UniProt P00915). Briefly: Inhibition of recombinant human CA1 expressed in Escherichia coli assessed as reduction in CO2 hydration by stopped flow assay. The method, boiled down: (§1)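 Stopped-flow assay following the CA-catalysed hydration of CO2 (the physiological reaction); Ki values from three determinations, errors within ±5% of the reported value.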

A further data set concerns the target Carbonic anhydrase 2 (Homo sapiens, UniProt P00918). Briefly: Inhibition of recombinant human CA2 expressed in Escherichia coli assessed as reduction in CO2 hydration by stopped flow assay. The method, boiled down: as §1
The target in another data set is Carbonic anhydrase 4 (Homo sapiens, UniProt P22748). Briefly: Inhibition of recombinant human CA4 expressed in Escherichia coli assessed as reduction in CO2 hydration by stopped flow assay. The method, boiled down:
as §1

The target in another data set is Carbonic anhydrase 9 (Homo sapiens, UniProt Q16790). Briefly: Inhibition of recombinant human CA9 expressed in Escherichia coli assessed as reduction in CO2 hydration by stopped flow assay. Summed up: as §1
Data set [1] concerns Staphylococcus aureus. Briefly: Antibacterial activity against Staphylococcus aureus ATCC 43300 at 20 uM relative to control. The data set is classed as functional. Summed up:
(§2)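 Screened by CO-ADD at a single concentration of 20 µM; growth inhibition above 50% at this concentration was classed as a hit. Strains and sources are given in Supplementary Information.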

Data set [2] deals with Escherichia coli. Briefly: Antibacterial activity against Escherichia coli ATCC 25922 at 20 uM relative to control. The data set is classed as functional. Summed up:
as §2

The next data set has as its system Klebsiella pneumoniae. Briefly: Antibacterial activity against Klebsiella pneumoniae ATCC 700603 at 20 uM relative to control. The data set is classed as functional. Summed up: as §2
Another data set relates to Acinetobacter baumannii. Briefly: Antibacterial activity against Acinetobacter baumannii ATCC 19606 at 20 uM relative to control. The data set is classed as functional, ATCC 19606 = CIP 70.34 = JCM 6841. Summed up:
as §2

The test system of another data set is Pseudomonas aeruginosa. Briefly: Antibacterial activity against Pseudomonas aeruginosa ATCC 27853 at 20 uM relative to control. The data set is classed as functional. Summed up: as §2
In another data set the test system is Candida albicans. Briefly: Antifungal activity against Candida albicans ATCC 90028 at 20 uM by resazurin dye based assay relative to control. The data set is classed as functional. The method, boiled down: as §2
A further data set deals with Cryptococcus neoformans. Briefly: Antifungal activity against Cryptococcus neoformans var. grubii H99 ATCC 208821 at 20 uM by resazurin dye based assay relative to control. The data set is classed as functional. Summed up:
as §2
(Alamar Blue is a resazurin reagent that responds to reducing activity.)

Data set [3] deals with Staphylococcus aureus. Briefly: Antibacterial activity against Staphylococcus aureus ATCC 43300. The data set is classed as functional.
In data set [4] the test system is Escherichia coli. Briefly: Antibacterial activity against Escherichia coli ATCC 25922. The data set is classed as functional.
Data set [5] can be described thus: Cytotoxicity against HEK293 cells. Particulars: human. The data set is classed as cell-based.

By Ki is commonly meant a measure of affinity in units of concentration, obtained from inhibition or displacement. The term MIC denotes the lowest concentration that inhibits growth of the organism. Read a low MIC as inhibition by little substance. Broadly, the CC50 is the concentration giving 50% cytotoxicity. Read a high CC50 as lower toxicity to the cells.

Values after ≈ are worked out from the molar mass of the structure shown.

Carbonic anhydrase 4, sequence (P22748 whole entry): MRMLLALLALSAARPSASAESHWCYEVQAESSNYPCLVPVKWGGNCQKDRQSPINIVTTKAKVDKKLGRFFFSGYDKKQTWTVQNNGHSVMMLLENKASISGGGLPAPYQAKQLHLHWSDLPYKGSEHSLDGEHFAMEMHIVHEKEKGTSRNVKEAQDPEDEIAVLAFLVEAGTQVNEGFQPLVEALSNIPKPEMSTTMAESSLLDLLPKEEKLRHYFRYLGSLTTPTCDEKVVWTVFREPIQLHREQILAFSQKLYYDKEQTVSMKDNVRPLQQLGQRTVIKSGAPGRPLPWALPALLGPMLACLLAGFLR
Carbonic anhydrase 1, sequence (P00915 whole entry): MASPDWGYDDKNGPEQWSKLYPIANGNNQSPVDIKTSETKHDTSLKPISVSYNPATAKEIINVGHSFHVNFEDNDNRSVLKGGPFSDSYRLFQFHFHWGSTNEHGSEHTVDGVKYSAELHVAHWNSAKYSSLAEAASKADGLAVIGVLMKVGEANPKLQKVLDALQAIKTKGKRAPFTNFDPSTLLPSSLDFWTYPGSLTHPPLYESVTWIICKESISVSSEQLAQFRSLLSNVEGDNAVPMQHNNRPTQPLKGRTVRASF

On to `Nc1nc(Cl)nc2c1ncn2[C@@H]1O[C@H](COS(N)(=O)=O)[C@@H](O)[C@H]1O`, for which the Ki was determined as 167 nM at Carbonic anhydrase 1, 65.2 nM on Carbonic anhydrase 2, 234 nM on Carbonic anhydrase 4 and 143 nM on Carbonic anhydrase 9. Also, the Activity entry in the data set with Staphylococcus aureus [1] was “<=50%”; in the data set on Escherichia coli [2] it was greater than 50%; in the data set with Klebsiella pneumoniae, “<=50%”; in the data set with Acinetobacter baumannii it was “<=50%”; in the data set with Pseudomonas aeruginosa, “<=50%”; with Candida albicans, “<=50%”. The Activity result in the data set with Cryptococcus neoformans is listed as “<=50%”. Also, the MIC in the data set with Staphylococcus aureus [3] is greater than 20 µM; in the data set with Escherichia coli [4], 5 µM (≈ 1.9 µg/mL). In addition, the CC50 in data set [5] is less than 150 nM.
Take `Nc1ncnc2c1ncn2[C@@H]1O[C@H](COS(N)(=O)=O)[C@@H](O)[C@H]1O`: the Ki at Carbonic anhydrase 1 stood at 6350 nM; at Carbonic anhydrase 2 it was 3410 nM; on Carbonic anhydrase 4 it was 4450 nM; on Carbonic anhydrase 9, 3100 nM. For the same compound, the Activity in the data set on Staphylococcus aureus [1] was greater than 50%; with Escherichia coli [2] it was “<=50%”; with Klebsiella pneumoniae, “<=50%”; in the data set on Acinetobacter baumannii, “<=50%”; in the data set on Pseudomonas aeruginosa it was “<=50%”; in the data set with Candida albicans it was “<=50%”. In addition, in the data set with Cryptococcus neoformans, the Activity result is given as “<=50%”. Besides, the MIC in the data set on Staphylococcus aureus [3] is 10 µM (≈ 3.46 µg/mL); in the data set with Escherichia coli [4], greater than 20 µM. Also, in [5], the CC50 came to 800 nM.
